Measurements of several laboratories.
Target: Tyrosine-protein kinase receptor TYRO3 (TYRO3, Homo sapiens, UniProt Q06418)
One construct used (Q06418 41-890): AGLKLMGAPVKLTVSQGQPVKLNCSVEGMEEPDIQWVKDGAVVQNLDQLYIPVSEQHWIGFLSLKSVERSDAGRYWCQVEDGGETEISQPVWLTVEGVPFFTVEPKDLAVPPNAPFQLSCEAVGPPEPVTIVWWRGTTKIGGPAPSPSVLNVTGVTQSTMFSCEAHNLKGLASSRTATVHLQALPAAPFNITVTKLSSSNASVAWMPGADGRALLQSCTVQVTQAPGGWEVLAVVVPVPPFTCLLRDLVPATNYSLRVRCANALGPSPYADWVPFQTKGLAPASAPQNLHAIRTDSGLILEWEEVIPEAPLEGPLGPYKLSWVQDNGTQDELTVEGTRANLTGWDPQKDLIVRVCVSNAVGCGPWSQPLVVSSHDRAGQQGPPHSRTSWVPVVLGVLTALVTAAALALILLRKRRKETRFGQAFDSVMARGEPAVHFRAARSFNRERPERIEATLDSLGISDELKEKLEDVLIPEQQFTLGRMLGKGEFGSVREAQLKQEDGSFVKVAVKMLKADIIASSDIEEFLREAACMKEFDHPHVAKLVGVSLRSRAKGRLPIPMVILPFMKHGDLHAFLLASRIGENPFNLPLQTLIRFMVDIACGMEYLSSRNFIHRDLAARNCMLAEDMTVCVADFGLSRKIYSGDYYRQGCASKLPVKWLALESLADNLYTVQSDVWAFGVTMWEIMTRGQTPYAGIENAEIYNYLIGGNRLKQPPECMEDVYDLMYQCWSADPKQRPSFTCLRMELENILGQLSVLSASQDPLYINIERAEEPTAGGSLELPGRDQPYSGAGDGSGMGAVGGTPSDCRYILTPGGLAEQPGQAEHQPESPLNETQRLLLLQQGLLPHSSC

Cn1cc(-c2cc(F)cc(N3CCn4c(cc5c4CCCC5)C3=O)c2CO)cc(Nc2ccc(N3CCN(C4COC4)CC3)cn2)c1=O
inhibition (enzyme activity; inhibitor; 0.1 µM): 17%

C#Cc1n[nH]c2c(-c3cn([C@@H](C)c4ccccc4)c(=O)[nH]c3=O)cc(F)cc12
inhibition (enzyme activity; inhibitor; 0.1 µM): 47.7%

COc1ncccc1-c1cnn2ccc(N3CCN(C(=O)OC(C)C)CC3)nc12
remaining binding (binding; competition with immobilised ligand; 1 µM): 100%

N#CC1(c2ccccn2)CCN(Cc2cc(C(=O)O)c(=O)n3ccccc23)CC1
remaining binding (cell-free assay; competition with immobilised ligand; 1 µM): 98%

Cn1cc(-c2cccc(N3CCc4c(sc5c4CC(C)(C)C5)C3=O)c2CO)cc(Nc2ccncn2)c1=O
inhibition (enzyme activity; inhibitor; 1 µM): 4%

CC(C)(C)c1cc(C=C(C#N)C#N)cc(Br)c1O
remaining activity (enzyme activity; inhibitor; 0.5 µM): 110%

Cn1cncc1[C@@](O)(COc1ccc(C#N)cc1-c1ccc(OC(F)(F)F)cc1)c1ccc(C#N)cc1
remaining binding (cell-free assay; competition with immobilised ligand; 1 µM): 100%

C#Cc1n[nH]c2c(-c3cn([C@@H](C)c4ccccn4)c(=O)[nH]c3=O)cc(F)cc12
inhibition (enzyme activity; inhibitor; 0.1 µM): 30.8%

O=c1[nH]c2ccccc2n1C1CCN(Cc2ccc(-c3[nH]c4cc5ncnc5cc4nc3-c3ccccc3)cc2)CC1
remaining signal (cell-free assay; 0.5 µM): 103%

Cc1nn(C)cc1-c1nc2c(N3CCN(Cc4ccc(Cl)cc4)CC3)c(Cl)cnc2[nH]1
remaining binding (binding; competition with immobilised ligand; 1 µM): 73%
